Assay outcomes: PubChem, Broad Institute
Compounds with a hit are over-represented: about 2.2% of the library has one in this group of screens.
dFosB activator = mouse delta FosB homodimer activation; P13346; purified delta FosB, TAMRA-CDK5 oligo fluorescence polarization; percent of positive-control signal above neutral wells; activation, % at 25 µM; actives 0.99% (n = 340,000); AID 493131;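 active = mean activation above about 17%, with every replicate also reaching it, limit read from the data, passing the limit was not always enough; inconclusive = only one of the two conditions met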
Target sequence (P13346 whole entry, looked up): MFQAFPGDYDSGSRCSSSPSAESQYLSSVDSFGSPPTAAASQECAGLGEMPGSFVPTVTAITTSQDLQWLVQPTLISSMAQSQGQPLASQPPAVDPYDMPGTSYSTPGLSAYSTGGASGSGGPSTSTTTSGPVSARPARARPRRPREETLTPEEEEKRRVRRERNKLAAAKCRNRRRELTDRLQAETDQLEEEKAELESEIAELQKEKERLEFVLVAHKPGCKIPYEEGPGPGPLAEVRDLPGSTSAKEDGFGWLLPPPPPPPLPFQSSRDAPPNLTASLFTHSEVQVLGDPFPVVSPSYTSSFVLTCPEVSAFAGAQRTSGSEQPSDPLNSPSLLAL
S100A4 MyoIIA = blocks human S100A4 binding to myosin IIA peptide. P26447. S100A4/TAMRA-MyoIIA peptide fluorescence polarization. inhibition, % at 10.7 µM. actives 0.14% (n = 360,000). AID 652163;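 active = mean inhibition of at least 70% across replicates, with every replicate also reaching that level; inconclusive = mean inhibition reaches 70% but some replicates fall short; inactive = mean inhibition below 70%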
Target sequence (P26447 whole entry, looked up): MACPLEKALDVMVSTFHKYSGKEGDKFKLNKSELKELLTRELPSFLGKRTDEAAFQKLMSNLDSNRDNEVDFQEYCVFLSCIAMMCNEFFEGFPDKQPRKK
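System – human S100A4 monomer protein, biochemical binding assay · Buffer or medium – Calcium-containing HEPES buffer, pH 7.2 · Timing – 5 min between mix addition and reading · Also added – TAMRA-labelled myosin IIA heavy-chain peptide probe, 5 nM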
F508del corr = correctors of CFTR F508del function in bronchial epithelial cells | CFBE cells, YFP halide quenching; stimulated with forskolin plus potentiator P3; % fluorescence drop versus neutral controls | activity (quench increase), % at 7.58 µM | actives 0.36% (n = 350,000);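 active = mean added fluorescence quench of at least 8% versus neutral control, with both replicates also reaching 8%; inconclusive = only one of the mean or replicate conditions met; inactive = mean below 8% and not both replicates reaching 8%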;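 note: cells transiently co-express mutant CFTR-F508del with the halide-sensitive YFP; corrector assay measuring rescue of mutant channel to the surface after 24 h compound exposure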
FGF22 binding = binders of recombinant human FGF22 by thermal shift | actives 1.5% (n = 340,000) | AID 651658 | Q9HCT0 | activity (Tm shift, normalised), % at 9.99 µM | SYPRO orange fluorescence; percent of sucrose octasulfate shift, DMSO zero;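 active = mean Tm shift, scaled 0 neutral to 100 positive control, at about 1.3% or above, every replicate too, limit read from the data; inconclusive = no clear call, values can overlap the other calls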
Target sequence (Q9HCT0 whole entry, looked up): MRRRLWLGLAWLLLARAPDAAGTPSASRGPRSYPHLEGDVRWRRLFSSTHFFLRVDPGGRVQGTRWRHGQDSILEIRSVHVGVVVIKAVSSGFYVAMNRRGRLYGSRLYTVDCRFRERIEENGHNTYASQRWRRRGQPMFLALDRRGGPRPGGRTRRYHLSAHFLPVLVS
An asterisk follows results filed as active; ? = inconclusive; · = no result given.

SMILES	dFosB activator	S100A4 MyoIIA	F508del corr	FGF22 binding
COC(=O)c1scc(C)c1-n1ccc(C(=O)C(=O)N(C)C)c1	2	5	·	0
Fc1ccc(N2CCN(Cc3ccccn3)CC2)cc1	3	-4	-1	44*
O=c1nc(N/N=C/c2c[nH]c3ccccc23)cn[nH]1	7	2	2	0
O=C(Nc1cccnc1)c1cc(-c2ccc(F)cc2)on1	-6	-3	-3	0
O=C(Nc1ccc2c(c1)[C@H]1C[C@@H](CC(=O)N3CCc4ccccc4C3)O[C@H](CO)[C@H]1O2)C1CCOCC1	·	6	5	0
Cc1cccc(-n2nc(C(=O)c3ccco3)cc(-c3nc4ccccc4[nH]3)c2=N)c1	34*	0	·	0
CN1c2ccccc2Oc2nnc(N3CCN(Cc4ccccc4)CC3)cc21	-2	-1	-1	43*
CCCC#Cc1cnc2c(c1)C(=O)N([C@H](C)CO)C[C@H](C)[C@H](CN(C)Cc1ccccc1)O2	·	9	4	·
C[C@@H]1CN([C@@H](C)CO)C(=O)c2cc(C#CCc3ccccc3)cnc2O[C@@H]1CN(C)CC1CC1	·	121*	1	0
CCCn1c(SCC(=O)N2CCCCC2)nnc1-c1ccccn1	·	0	0	44*
COc1ccc(NC(=O)N(C)C[C@@H]2Oc3c(NC(=O)c4ccc(-c5nccs5)cc4)cccc3C(=O)N([C@@H](C)CO)C[C@H]2C)cc1	·	2	2	0
CCCCNc1cc(NC(C)=O)cc2cc(OC)c(OC)cc12	-8	·	·	·
CCCOc1ccc(C(=O)N/N=C/c2c[nH]c3ccc(Br)cc23)cc1	-13	0	3	0
CCN(CC)c1ccc(/C=C(\C#N)C(N)=O)cc1	-9	9	-3	43*
COc1ccc(S(=O)(=O)Nc2ccc3c(c2)[C@H]2C[C@H](CC(=O)O)O[C@H](CO)[C@H]2O3)cc1	·	-10	-2	0
CCOC(=O)[C@@H]1[C@H]2COc3ccccc3[C@@H]2N2C(=O)N(c3ccc(F)cc3)C(=O)[C@@]12C	-9	0	3	45*
Cc1ccc(OCCN2CCN(c3nc(NCc4ccco4)c4ccccc4n3)CC2)cc1	27*	·	·	·
COCC(=O)N1C[C@@H](C)[C@@H](OC)CN(C)C(=O)c2cc(NC(=O)Nc3cccc(F)c3)ccc2OC[C@@H]1C	·	-16	-2	-1
COCCN=c1scc(-c2cccs2)n1/N=C/c1ccc(O)c(O)c1O	-8	0	-1	89*
COc1cc(NC(=O)c2cccc(C)c2)c(OC)cc1NC(=O)CN1CCCCC1	-3	-1	2	43*
O=C(Nc1ccc(N2CCCC2)cc1)c1cc(Br)ccc1Cl	52*	0	0	0
C[C@H]1CN([C@@H](C)CO)S(=O)(=O)c2ccc(C3=CCCCC3)cc2O[C@H]1CN(C)Cc1ccccc1	·	100*	-4	-1
NNC(=O)c1sccc1OCc1cccc(C(F)(F)F)c1	-2	3	0	0
C[C@H](CO)N1C[C@H](C)[C@H](CN(C)C(=O)Nc2ccc(C(F)(F)F)cc2)Oc2ccc(NC(=O)Nc3ccc(F)cc3)cc2C1=O	·	·	0	·
C[C@H](CO)N1C[C@H](C)[C@@H](CN(C)Cc2ccc(Oc3ccccc3)cc2)Oc2ccc(NC(=O)c3ccncc3)cc2CC1=O	·	-24	1	0
SMILES	dFosB activator	S100A4 MyoIIA	F508del corr	FGF22 binding
CCn1ncc(Br)c1C(=O)Nc1ccccc1OC	-7	2	-3	44*
CCCNC(=O)C[C@@H]1C[C@@H]2c3cc(NC(=O)NC4CCCCC4)ccc3O[C@@H]2[C@@H](CO)O1	·	-1	0	0
CCOC(=O)C1(CCCc2ccccc2)CCN(C(=O)[C@@H]2C[C@@H](C)NC(=S)N2)CC1	-4	-2	0	52*
COc1cccc(NC(=S)Nc2cc(C(=O)O)ccc2N2CC3CC(C2)c2cccc(=O)n2C3)c1 (configuration not stated)	-6	-3	-4	3.3*
O=C(NC[C@H]1CC[C@H]2[C@H](CN2S(=O)(=O)c2ccccc2)O1)NC1CCCCC1	·	9	-4	·
COc1cccc(/C=N/NC(=O)c2ccccc2)c1OS(=O)(=O)c1ccccc1	-6	-12	0	44*
Cc1cc(C(=O)CCC(=O)NC(C)c2ccc(S(N)(=O)=O)cc2)c(C)s1 (configuration not stated)	0	-2	8.8*	0
O=c1cnnc(SCc2ccc([N+](=O)[O-])cc2)[nH]1	3	1	-2	43*
O=C(N/N=C/c1cccnc1)c1ccc(NC(=O)c2cccc(Cl)c2)cc1	46*	-3	1	42
COc1ccc(NC(=O)N(C)C[C@@H]2Oc3c(NC(=O)C4CC4)cccc3C(=O)N([C@@H](C)CO)C[C@H]2C)cc1	·	31	2	0
C[C@@H]1CN([C@@H](C)CO)C(=O)c2cc(NS(=O)(=O)c3cn(C)cn3)ccc2O[C@H]1CN(C)S(=O)(=O)c1cn(C)cn1	·	·	1	·
Cc1cccc(-c2ncc(CN3CCN(CC(C)C)C(CCO)C3)cn2)c1 (configuration not stated)	-4	4	0	43*
CN(C)c1ccc(C(=S)N2CCCCC2)cc1	1	3	-2	43*
Cc1nc2ccc(NC(=O)c3cc(S(=O)(=O)N4CCOCC4)ccc3C)cc2s1	0	·	·	·
C[C@H]1CN([C@@H](C)CO)C(=O)c2cc(C#CC3CCCCC3)cnc2O[C@H]1CN(C)Cc1cncnc1	·	98*	0	0
O=S(=O)(N[C@H]1CC[C@@H](CCn2cc(-c3ccccc3F)nn2)O[C@@H]1CO)c1ccc(F)cc1	·	-2	-2	·
O=C(NN1C(=O)C2C(C1=O)C1C=CC2C12CC2)c1cccnc1 (configuration not stated)	-1	-2	-1	44*
CCOc1ccccc1NC(=O)NCc1ccccc1	-2	2	-1	0
C=CCn1c(=N)n(CC(=O)c2cccc([N+](=O)[O-])c2)c2ccccc21	6	-6	-2	0
COc1ccc(NC(=O)N(C)C[C@@H]2OCCCC[C@@H](C)Oc3ccc(NS(=O)(=O)c4ccc(F)cc4)cc3C(=O)N([C@@H](C)CO)C[C@H]2C)cc1	·	6	2	-1
C[C@@H]1CN([C@@H](C)CO)C(=O)Cc2cc(NC(=O)Nc3ccc(C(F)(F)F)cc3)ccc2O[C@H]1CN(C)C(=O)Nc1ccccc1	·	-11	9.3*	0
OCCN1CCN(CC/C=C2/c3ccccc3Sc3ccc(Cl)cc32)CC1	17*	2	-12	0
O=C(Cn1cc2c(n1)CCCC2)NC1CCCCCC1	2	4	-1	0
COc1ccc(NC(=O)N(C)C[C@@H]2Oc3ccc(NC(=O)Nc4ccccc4)cc3C(=O)N([C@@H](C)CO)C[C@@H]2C)cc1	·	4	0	0
Cc1cc(-c2nn(-c3ccccc3F)cc2CN2CCCC(CO)C2)c(C)s1 (configuration not stated)	-1	-4	0	43*
COC(=O)C1CC(O)CN1C(=O)Nc1cccc(C(F)(F)F)c1 (configuration not stated)	0	0	1	43*
O=C(CCN1CCCCC1)NCC[C@@H]1CC[C@@H](NC(=O)C2CCOCC2)[C@@H](CO)O1	·	-1	-3	0
